Assay [1] relates to Canis familiaris. In words: Tested for antiarrhythmic property by measuring ability to decrease heart rate(drug free) is compared to Lidocaine using doses (3 and 6 mg/kg). The class given is functional, Canis lupus familiaris. Summed up: (§1)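 Mongrel dogs (about 12–25 kg), 1–4 days after coronary occlusion infarction, under sodium pentobarbital (~30 mg/kg) with 12-lead ECG monitoring. Agents and lidocaine were given iv at 3 and 6 mg/kg. Programmed ventricular stimulation was applied at baseline, about 2–5 min after each dose, and at 30 min. SVT was defined as ≥250 beats/min lasting ≥30 s. Pre means drug-free; post means after dosing.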

Assay [2] relates to Canis familiaris. In words: Tested for antiarrhythmic property by measuring ability to decrease heart rate(post drug) is compared to Lidocaine using doses(3 and 6 mg/kg). The class given is functional, Canis lupus familiaris. Summed up:
as §1

Assay [3] has as its system Canis familiaris. In words: Tested for antiarrhythmic property by measuring ability to decrease Mean blood pressure (drug free) is compared to Lidocaine using doses(3 and 6 mg/kg). The class given is functional, Canis lupus familiaris. Summed up:
as §1

In assay [4] the test system is Canis familiaris. Description: Tested for antiarrhythmic property by measuring ability to decrease Mean blood pressure (post drug) is compared to Lidocaine using doses(3 and 6 mg/kg). The class given is functional, Canis lupus familiaris. Summed up: as §1
The test system of assay [5] is Canis familiaris. In words: Antiarrhythmic property Nonsustained ventricular tachycardia is compared to lidocaine(2) using dose of (3 and 6 mg/kg). The class given is functional, Canis lupus familiaris, Heart. Summed up: as §1
For assay [6], the system named is Canis familiaris. In words: Antiarrhythmic property A-V nodal conduction time(post drug) is compared to lidocaine(2) using doses(3 and 6 mg/kg). The class given is functional, Canis lupus familiaris, Heart. Summed up:
as §1

Assay [7] has as its system Canis familiaris. Description: Antiarrhythmic property is compared to lidocaine(2) using doses(3 and 6 mg/kg). Time required for the ventricular myocardium to undergo depolarization and repolarization ((post drug). The class given is functional, Canis lupus familiaris. Summed up:
as §1

The test system of assay [8] is Canis familiaris. Description: Antiarrhythmic property is compared to lidocaine(2) using doses(3 and 6 mg/kg). Time required for the ventricular myocardium to undergo depolarization and repolarization (drug free). The class given is functional, Canis lupus familiaris. Summed up:
as §1

Assay [9] relates to Canis familiaris. In words: Antiarrhythmic property A-V nodal conduction time(drug free) is compared to lidocaine(2) using doses(3 and 6 mg/kg). The class given is functional, Canis lupus familiaris, Heart. Summed up: as §1
Assay [10] has as its system Canis familiaris. In words: Tested for antiarrhythmic property by measuring ability to decrease Mean blood pressure(post drug) is compared to Lidocaine using doses(3 and 6 mg/kg). The class given is functional, Canis lupus familiaris. The essentials:
as §1

Assay [11] has as its system Canis familiaris. Description: Antiarrhythmic property ventricular effective refractory period(drug free) is compared to lidocaine(2) using doses(3 and 6 mg/kg). The class given is functional, Canis lupus familiaris, Heart. Summed up: as §1
Assay [12] has as its system Canis familiaris. In words: Antiarrhythmic property ventricular effective refractory period(post drug) is compared to lidocaine(2) using doses(3 and 6 mg/kg). The class given is functional, Canis lupus familiaris, Heart. The essentials:
as §1

The subject of assay [13] is Canis familiaris. In words: Antiarrhythmic property A-V nodal conduction time(post drug) is compared to lidocaine(2) using dose (3 and 6 mg/kg). The class given is functional, Canis lupus familiaris, Heart. The essentials:
as §1

In assay [14] the test system is Canis familiaris. Description: Tested for antiarrhythmic property by measuring ability to decrease heart rate (drug free) is compared to Lidocaine using doses (3 and 6 mg/kg). The class given is functional, Canis lupus familiaris. The essentials:
as §1

Assay [15] deals with Canis familiaris. Description: Antiarrhythmic property His-Purkinje conduction time(drug free) is compared to lidocaine(2) using doses(3 and 6 mg/kg); No effect. Details: dose 6 mg/kg. The class given is functional, organism-based. As to conditions: Canis lupus familiaris; His-Purkinje system. The essentials:
as §1

Assay [16] has as its system Canis familiaris. In words: Antiarrhythmic property His-Purkinje conduction time(post drug) is compared to lidocaine(2) using doses(3 and 6 mg/kg); No effect. As to conditions: Canis lupus familiaris; His-Purkinje system. The class given is functional, organism-based. The arrangement: dose 6 mg/kg. Summed up:
as §1

The subject of assay [17] is Canis familiaris. In words: Antiarrhythmic property His-Purkinje conduction time(drug free) is compared to lidocaine(2) using doses(3 and 6 mg/kg). The class given is functional, Canis lupus familiaris, His-Purkinje system. The essentials: as §1
Assay [18] deals with Canis familiaris. In words: Antiarrhythmic property His-Purkinje conduction time(post drug) is compared to lidocaine(2) using doses(3 and 6 mg/kg). The class given is functional, Canis lupus familiaris, His-Purkinje system. The essentials:
as §1

The subject of assay [19] is Canis familiaris. In words: Antiarrhythmic property A-V nodal conduction time(post drug) is compared to lidocaine(2) using dose (3 and 6 mg/kg); No effect. The class given is functional, organism-based. The arrangement: dose 6 mg/kg. The note with it: Canis lupus familiaris; Heart. The essentials:
(§2)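 Mongrel dogs (~12–25 kg), 1–4 days after coronary occlusion leaving a surviving epicardial rim, anesthetized with sodium pentobarbital (~30 mg/kg). 12-lead ECG monitored throughout. Agent given iv at 3 and 6 mg/kg. Parameters recorded before (drug free) and after dosing. Programmed electrical stimulation tested SVT inducibility (≥250 beats/min, ≥30 s) at baseline, ~2–5 min after each dose, and at 30 min.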

Assay [20] deals with Canis familiaris. In words: Antiarrhythmic property is compared to lidocaine(2) using doses(3 and 6 mg/kg). Time required for the ventricular myocardium to undergo depolarization and repolarization ((post drug); No effect. The class given is functional, organism-based. As to conditions: Canis lupus familiaris. The arrangement: dose 6 mg/kg. The essentials: as §2
Assay [21] deals with Canis familiaris. Description: Antiarrhythmic property is compared to lidocaine(2) using doses(3 and 6 mg/kg). Time required for the ventricular myocardium to undergo depolarization and repolarization (drug free); No effect. The class given is functional, organism-based. Details: dose 6 mg/kg. As to conditions: Canis lupus familiaris. Summed up:
as §2

Assay [22] concerns Canis familiaris. Description: Antiarrhythmic property A-V nodal conduction time(drug free) is compared to lidocaine(2) using doses(3 and 6 mg/kg); No effect. The class given is functional, organism-based. The arrangement: dose 6 mg/kg. The note with it: Canis lupus familiaris; Heart. Summed up:
as §2

The test system of assay [23] is Canis familiaris. Description: Antiarrhythmic properties are compared to lidocaine(2) using doses(3 and 6 mg/kg). Time required for the ventricular myocardium to undergo depolarization and repolarization ((post drug); No effect. The class given is functional, organism-based. The arrangement: dose 6 mg/kg. As to conditions: Canis lupus familiaris. Summed up: as §2

Assay [24] relates to Canis familiaris. In words: Antiarrhythmic properties are compared to lidocaine(2) using doses(3 and 6 mg/kg). Time required for the ventricular myocardium to undergo depolarization and repolarization (drug free); No effect. The class given is functional, organism-based. The arrangement: dose 6 mg/kg. As to conditions: Canis lupus familiaris. The essentials: as §2
Assay [25] deals with Canis familiaris. Description: Antiarrhythmic property ventricular effective refractory period(drug free) is compared to lidocaine(2) using doses(3 and 6 mg/kg); No effect. The class given is functional, organism-based. The arrangement: dose 6 mg/kg. The note with it: Canis lupus familiaris; Heart. Summed up: as §2
The test system of assay [26] is Canis familiaris. In words: Antiarrhythmic property ventricular effective refractory period(post drug) is compared to lidocaine(2) using doses(3 and 6 mg/kg); No effect. The class given is functional, organism-based. Details: dose 6 mg/kg. As to conditions: Canis lupus familiaris; Heart. The essentials:
as §2

Active and inactive are the calls of the source.

Consider `CC(C)N1CC2CC(CN(C(=O)c3ccc(NS(C)(=O)=O)cc3)C2)C1.Cl`, for which the HR in the assay on Canis familiaris [1] and in the assay on Canis familiaris [2] was 150 beats min-1 each time. The MBP with Canis familiaris [3] and in the assay on Canis familiaris [4] was 95 mmHg each time. The same molecule came in with an NSVT with Canis familiaris [5] of 6 mg/kg.

As to `CC(C)N1CC2CC(CN(C(=O)c3ccc([N+](=O)[O-])cc3)C2)C1.Cl`, the results for the AH interval in the assay with Canis familiaris [6] and in the assay on Canis familiaris [9] were 75 ms and 60 ms, respectively. Besides, the QT is recorded as 260 ms with Canis familiaris [7] and 220 ms in the assay on Canis familiaris [8]. Also, the HR in the assay with Canis familiaris [1] was found to be 130 beats min-1; with Canis familiaris [2], 100 beats min-1. Also, the results for the MBP in the assay on Canis familiaris [3] and with Canis familiaris [10] were 95 mmHg and 75 mmHg, respectively. In the assay with Canis familiaris [11], this molecule showed an NSVT of 6 mg/kg. In addition, the VERP with Canis familiaris [11] turned out to be 160 ms; in the assay with Canis familiaris [12], 230 ms.

With `O=C(c1ccc(Cl)cc1)N1CC2CC(CN(CC3CC3)C2)C1`, the AH interval in the assay on Canis familiaris [13] was 68 ms; in the assay with Canis familiaris [9] it was 60 ms. In addition, the QT in the assay with Canis familiaris [7] is reported as 250 ms; in the assay on Canis familiaris [8] it was 215 ms. For the same molecule, the HR in the assay with Canis familiaris [14] is given as 125 beats min-1; with Canis familiaris [2], 105 beats min-1. The figures for the MBP with Canis familiaris [3] and in the assay on Canis familiaris [4] were 88 mmHg and 98 mmHg, respectively. Moreover, the HV interval entry in the assay on Canis familiaris [15] and in the assay on Canis familiaris [16] was “inactive” each time. Further, the VERP was 170 ms with Canis familiaris [11] and 220 ms in the assay with Canis familiaris [5].

`CC(C)N1CC2CC(CN(C(=O)c3ccc(-n4ccnc4)cc3)C2)C1`: the AH interval was 66 ms in the assay on Canis familiaris [6] and 57 ms in the assay with Canis familiaris [9]. Besides, the QT was 288 ms in the assay on Canis familiaris [7] and 196 ms with Canis familiaris [8]. In addition, the HR is reported as 148 beats min-1 in the assay with Canis familiaris [1] and 110 beats min-1 in the assay with Canis familiaris [2]. In addition, the MBP with Canis familiaris [3] was found to be 94 mmHg; with Canis familiaris [10], 84 mmHg. The HV interval in the assay on Canis familiaris [17] is on record as 32 ms; with Canis familiaris [18], 37 ms. For the same molecule, the VERP in the assay with Canis familiaris [11] is 144 ms; in the assay on Canis familiaris [12], 187 ms.

Take `c1ccc(CN2CC3CSCC(C3)C2)cc1`: the AH interval result with Canis familiaris [19] and with Canis familiaris [22] was “inactive” each time. The QT result with Canis familiaris [20], in the assay with Canis familiaris [21], with Canis familiaris [23] and with Canis familiaris [24] was “inactive” throughout. The VERP entry with Canis familiaris [25] and in the assay with Canis familiaris [26] was “inactive” each time.

(Values after ChEMBL document CHEMBL1129356, “Novel 3,7-diheterabicyclo[3.3.1]nonanes that possess predominant class III antiarrhythmic activity in 1-4 day post infarction dog models: X-ray diffraction analysis of 3-[4-(1H-imidazol-1-yl)benzoyl]-7-isopropyl-3,7-diazabicyclo[3.3.1]nona ne dihydroperchlorate” (1996).)
